# rCAG RNA binder – molecules binding r(CAG) RNA repeats | r(CAG) RNA repeat, TO-PRO-1 dye displacement fluorescence | inhibition, % at 3 µM | AID 651821 | 370,000 compounds, 1.3% hits;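 active means inhibition above the plate cutoff, the mean of all test compounds on that plate plus 3 SD, cut at about 35% in these data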;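 further: higher means more dye released from RNA so lower well fluorescence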
# HTRA1 inhibitor – HTRA1 (human) protease inhibition; recombinant HTRA1, FP-rhodamine activity-based probe, fluorescence polarization; inhibition, % at 5.96 µM; 340,000 compounds, 0.5% hits; in the data active means inhibition above about 36%
# SIAE inh – inhibitors of human sialic acid acetylesterase SIAE; Q9HAT2; 370,000 compounds, 0.69% hits; SIAE FP-Rh probe binding, fluorescence polarization; inhibition, % at 9.66 µM;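 active means inhibition above a cutoff: mean of compounds within the control limits plus 3 SD of those, cut at about 17% in these data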
# Target sequence (Q9HAT2 whole entry, looked up): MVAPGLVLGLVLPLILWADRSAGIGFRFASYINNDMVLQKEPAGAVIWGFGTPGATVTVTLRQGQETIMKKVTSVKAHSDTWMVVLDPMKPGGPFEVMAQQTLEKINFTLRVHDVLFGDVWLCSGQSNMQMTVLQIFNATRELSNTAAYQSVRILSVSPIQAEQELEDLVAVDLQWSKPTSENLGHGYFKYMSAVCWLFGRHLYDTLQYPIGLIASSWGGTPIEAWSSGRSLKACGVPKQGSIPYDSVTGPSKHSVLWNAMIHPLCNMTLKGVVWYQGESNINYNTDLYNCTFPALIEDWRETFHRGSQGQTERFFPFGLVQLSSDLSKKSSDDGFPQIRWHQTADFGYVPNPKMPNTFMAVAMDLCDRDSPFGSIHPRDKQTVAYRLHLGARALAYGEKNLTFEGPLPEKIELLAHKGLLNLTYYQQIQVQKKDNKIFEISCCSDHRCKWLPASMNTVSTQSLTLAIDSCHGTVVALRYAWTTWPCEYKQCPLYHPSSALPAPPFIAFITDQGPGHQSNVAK
# TCR-CD3 inh – inhibitors of human TCR-CD3 interaction. TAMRA-labeled TCR probe fluorescence, biochemical. inhibition, % at 9.4 µM. 360,000 compounds, 0.37% hits; in the data active means inhibition above about 19%;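 further: recombinant mutant TCR 2C K166C tagged with TAMRA read by polarization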
# PRMT1 FP inh – blocks human protein arginine methyltransferase 1; Q99873; recombinant PRMT1, activity-based probe fluorescence polarization; inhibition, % at 2.79 µM; 370,000 compounds, 1.3% hits; AID 652257;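 active means inhibition above about 21% made by adding two undisclosed values, limit read from the data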
# mABHD4 FP – inhibitors of mouse ABHD4. purified mABHD4, FP-Rh probe fluorescence polarization. Q8VD66. inhibition, % at 8.92 µM. 370,000 compounds, 0.54% hits;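 active means inhibition exceeding the mean over every tested compound plus 3 SD, cut at about 30% in these data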
#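 Material: mouse ABHD4 enzyme, wild type; Benchmarks: S159A mutant high control, sample median low control; Buffer or medium: HEPES pH 7.0, NaCl, Pluronic buffer; Signal: fluorescence polarization; Read-out: percent inhibition of probe binding, normalized to plate controls; Timing: pre-incubation 45 min, probe exposure 60 min, at 25 °C; Dosing: 8.92 µM, single dose.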
# PRMT1 inh conf – confirmation of human PRMT1 inhibitors | shares compounds with PRMT1 FP inh | recombinant His-PRMT1, activity-based probe fluorescence polarization | inhibition, % at 2.79 µM | 3,300 compounds, 42% hits;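 active means mean inhibition across replicates above the hit cutoff derived for the earlier primary screen, cut at about 22% in these data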
# A number is an active result; i = inactive; nt = not tested or not shown. This is a sample that favours compounds with a hit; in the whole collection about 3.5% have one here.
SMILES,rCAG RNA binder,HTRA1 inhibitor,SIAE inh,TCR-CD3 inh,PRMT1 FP inh,mABHD4 FP,PRMT1 inh conf
CCOC(=O)CSc1nnc(NCC(=O)OC)c(=O)[nH]1,i,i,i,i,56,i,54
CCn1c(SCC(=O)NN=Cc2ccc(C(=O)O)cc2)nc2ccccc21,i,nt,i,nt,i,i,nt
Clc1nssc1=Nc1nncs1,i,i,i,i,97.4,i,91.5
COc1ccc(OC)c(NS(=O)(=O)c2ccc(SC)cc2)c1,i,i,i,i,i,i,nt
O=C(Nc1sc2c(c1-c1nc3ccccc3s1)CCNC2)C(F)(F)F,nt,nt,i,nt,40.7,i,i
C/C=C\C=C/C(=O)Nc1cccc(C2=NOC3(C2)C[C@@H](C(N)=O)N(C(=O)CCCCC)C3)c1 (stereo partly specified),i,i,i,i,25.1,i,64.6
O=C(Nc1ccc(Cl)c(Cl)c1)c1cccc2c1-c1ccccc1C2=O,i,nt,i,nt,i,i,nt
Cc1ccc(N2CSC3=C(C#N)C(c4cccs4)CC(=O)N3C2)cc1 (stereo unspecified),i,i,i,i,52.1,i,34.2
O=S1(=O)c2c(cccc2N2CC[C@@H](O)C2)O[C@@H]2CCN1C2,i,nt,i,nt,i,i,nt
CSc1ccccc1OCc1cc(C(=O)N(C)Cc2ccc(C)o2)no1,i,i,i,i,25,i,28
Cc1cc2cc(C(c3nnnn3Cc3ccco3)N3CCCCC3)c(=O)[nH]c2cc1C (stereo unspecified),i,i,i,i,30.1,i,i
CC(C)C[C@@H]1COc2cc(Br)ccc2S(=O)(=O)N1Cc1cn(CCC2OCCO2)nn1,i,nt,i,nt,i,i,nt
CCC(C(=O)Nc1ccc(C)cc1)c1ccccc1 (stereo unspecified),i,i,i,i,i,i,nt
COC(=O)[C@]12C[C@H](CC(=O)N3CCCC3)C(=O)N(Cc3cccc4ccccc34)C1=C[C@H](C1CCCC1)O[C@@H]2C,i,nt,i,nt,i,i,nt
NS(=O)(=O)c1ccc(NC2=CC(c3ccc([N+](=O)[O-])cc3)N(c3ccc(S(N)(=O)=O)cc3)C2=O)cc1 (stereo unspecified),i,i,i,i,26.6,i,i
Nc1nc2ccc(S(=O)(=O)N3CCCCC3)cc2s1,i,i,i,i,29.6,i,73.1
Cc1cc(C)c(Cn2cnc(-c3ccc([N+](=O)[O-])cc3)c2)c(C)c1,i,i,i,i,46,i,i
O=C(CSc1nc2ncccc2[nH]1)N1CCOCC1,i,nt,i,nt,i,i,nt
C=CC[C@@H]1NN2C(=O)[C@@H](C)[C@@H]3c4ccccc4C=NN3[C@@H]2c2ccccc21,i,nt,i,nt,i,i,nt
CC(=O)c1cc(-c2cc(C(F)(F)F)cc(C(F)(F)F)c2)c(=O)n2c1CCC2,i,nt,i,nt,i,i,nt
CN(Cc1c(F)cccc1Cl)C(=O)c1ccc(NC(=O)CC2SC(N3CCCC3)=NC2=O)cc1 (stereo unspecified),i,i,i,i,101,i,i
CCSc1nnc(N2C(=O)C(O)=C(C(=O)c3ccco3)C2c2cccc(OC)c2)s1 (stereo unspecified),i,i,i,i,30.8,i,i
COc1cccc(OC)c1NC(=O)OCCN1CCCC12CCC(c1ccccc1)CC2 (stereo unspecified),nt,nt,i,nt,i,i,nt
S=c1[nH]nc(COc2ccc(Cl)cc2)n1-c1ccc(Cl)cc1,i,i,i,i,27.5,i,i
COc1cccc(N2CCN(C(=O)CSc3nc4ncccc4[nH]3)CC2)c1,i,nt,i,nt,i,i,nt
SMILES,rCAG RNA binder,HTRA1 inhibitor,SIAE inh,TCR-CD3 inh,PRMT1 FP inh,mABHD4 FP,PRMT1 inh conf
Cc1cc(S(=O)(=O)Nc2ccc(N3CCOCC3)cc2)ccc1Br,i,i,i,i,28.9,i,i
O=S1(=O)c2ccc(N3CCC[C@H]3CO)cc2O[C@H]2CCN1C2,i,nt,i,nt,i,i,nt
COc1ccccc1NC(=O)c1cc(=O)[nH]c2ccccc12,i,i,i,i,25,i,i
Cc1nn(-c2ccccc2)c2sc(C(=O)NC3CCCCCCC3)cc12,i,nt,i,nt,i,i,nt
COC(=O)[C@]12CCCCC=C1N(Cc1ccc(OC)cc1)C(=O)[C@@H]2CC(=O)NCCc1ccccc1OC,i,nt,i,nt,i,i,nt
COc1ccc(CN(CCN2CCOCC2)C(=O)c2ccc(F)cc2F)cc1OC,i,nt,i,nt,i,i,nt
O=C(COCc1ccccc1)NC1CCCCN(Cc2ccc(Cl)cc2)C1=O (stereo unspecified),i,nt,i,nt,i,i,nt
O=C(Cn1nc(-c2ccccc2)c2ccccc21)Oc1ccccc1,nt,nt,i,nt,i,i,nt
CCN(CC)C(=S)SCC(=O)Nc1nc(=O)c2ccccc2s1,i,i,i,i,44,i,i
C[C@H]1C=C(C(=O)NCc2nc3ccccc3[nH]2)O[C@@H](OCCCCO)C1,i,i,i,i,41,i,i
O=C(NC1CCCCN(Cc2cccc(C(F)(F)F)c2)C1=O)C1C2CC3CC(C2)CC1C3 (stereo unspecified),i,nt,i,nt,i,i,nt
CCOC(=O)COn1c(=O)c(-c2ccc(F)cc2)[n+]([O-])c2ccccc21,i,i,i,i,i,i,nt
COc1cc(NC(=O)c2cnn3c(C)cc(C)nc23)cc(OC)c1OC,nt,nt,i,nt,i,i,nt
COc1ccc(-n2c(COc3ccc(Cl)cc3Cl)n[nH]c2=S)cc1,i,i,i,i,27.3,i,i
CN1c2ccc(C#CC3CC3)cc2[C@@H]2[C@@H](CCN2C(=O)C2CCOCC2)[C@H]1CO,i,nt,i,nt,i,i,nt
CCCCCC(=O)NC1CCCCN(Cc2ccc(Cl)cc2)C1=O (stereo unspecified),i,nt,i,nt,i,i,nt
CCCC(=O)NC(c1ccc(OC)cc1)c1ccc2cccnc2c1O (stereo unspecified),i,i,i,i,i,i,nt
S=C(Nc1ccccc1Cl)NC1CCN(Cc2ccccc2)CC1,i,i,i,i,25.4,i,i
CCOC(=O)c1c(-c2ccco2)csc1NC(=O)COC(=O)c1cnc(C)cn1,i,i,i,i,36,i,i
CC(C)(C)NC(=O)C(c1cccnc1)N(C(=O)c1cnc[nH]1)c1ccc(C(C)(C)C)cc1 (stereo unspecified),nt,nt,i,nt,i,i,nt
CCOC(=S)SCc1cn2ccccc2n1,i,i,i,i,i,i,nt
N#Cc1c(N)[nH]c(=S)c(C#N)c1-c1ccccc1,i,i,i,i,38,i,i
CCOC(=O)C1(C(=O)OCC)Cc2c([nH]c3ccccc23)[C@]2(N1)C(=O)N(C)c1ccc(Br)cc12,i,nt,i,nt,i,i,nt
O=C(O)COCc1nc2ccccc2s1,i,i,i,i,53,i,i
C[C@H](NS(=O)(=O)c1ccc([N+](=O)[O-])cc1)C(=O)NCCNC(=O)[C@@H](C)NS(=O)(=O)c1ccc([N+](=O)[O-])cc1,nt,nt,i,nt,i,i,nt
CCc1ccc(C2CC(=O)N3CN(c4ccccc4)CSC3=C2C#N)cc1 (stereo unspecified),i,i,i,i,i,i,nt
Cc1ccc(C)c2[nH]c(=O)c(CN(Cc3ccc4c(c3)OCO4)Cc3nnnn3Cc3ccco3)cc12,i,i,i,i,28.0,i,i

# Screening data from PubChem BioAssay.
